From ChEMBL document CHEMBL1126557, “Novel antiasthmatic agents with dual activities of thromboxane A2 synthetase inhibition and bronchodilation. 2. 4-(3-Pyridyl)-1(2H)-phthalazinones” (J Med Chem, 1993) come the findings set out here.

The species named for assay [1] is Cavia porcellus. The assay can be described thus: In vitro inhibitory effect on the spasmogen-contracted guinea pig tracheal strips in presence of acetylcholine. It is filed as functional. Conditions: Trachea. The essentials: (§1)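 Tracheal strips in oxygenated Krebs-Henseleit, preincubated 60 min with indomethacin (3 μM) to remove spontaneous tone, resting tension 1 g. Contraction induced by acetylcholine (10^-5 M final) or histamine (10^-4 M final), with indomethacin present. Compound added cumulatively […]. […] IC50 taken from the concentration-response curve.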

Assay [2] is filed under the species Cavia porcellus. The experiment in a line: In vitro inhibitory effect on the contraction of guinea pig tracheal strips was examined for spontaneous contraction. It is filed as functional. Conditions: Trachea.
In assay [3] the test system is Cavia porcellus. The assay can be described thus: Tested in vivo for spasmogen inhalation induced collapse in conscious guinea pig in presence of acetylcholine (0.2%). The format is functional. A digest of the protocol:
(§2)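 Male guinea pigs (400–500 g), conscious, dosed orally with compound or vehicle, then placed in chambers. At 1 h, exposed for 9 min to spasmogen aerosol (acetylcholine 0.2% or histamine 0.03%). Time to collapse recorded; no collapse within 9 min counted as full protection. ≥3 doses tested. RD100 is the oral dose prolonging collapse time by 100 s over vehicle.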

The subject of assay [4] is Cavia porcellus. The experiment in a line: Tested in vivo for anaphylactic bronchoconstriction in OA sensitized guinea pig at intraduodenal dose of 10 mg/kg for 30 min. Conditions: Lung, 0.5 h. The format is functional. A digest of the protocol:
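Male Hartley guinea pigs (300–400 g) sensitized by ip and sc injection of 50 mg ovalbumin 15 days earlier. Anesthetized with pentobarbital 35 mg/kg ip, insufflation pressure recorded. Compound 10 mg/kg intraduodenal 30 min before challenge with OA aerosol (10 mg/mL, 10 s, ultrasonic nebulizer) through a by-passed ventilatory system. Reported as % inhibition.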

In assay [5] the test system is Cavia porcellus. The assay can be described thus: In vivo inhibitory effect on airway constriction induced by histamine 2-5 micro g/kg iv at 1 min after 10 mg/kg iv dose of compound. The format is functional. A digest of the protocol: (§3)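 Male Dunkin-Hartley guinea pigs anesthetized with pentobarbital 35 mg/kg ip, jugular vein and trachea cannulated, ventilated at 10 mL/kg, 60 strokes/min. Insufflation pressure recorded. Histamine 2–5 μg/kg iv repeated every 10 min until a reproducible control response. Compound 10 mg/kg iv 1 min before the next challenge.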

The target of assay [6] is T1, Thromboxane-A synthase (Rattus norvegicus) (UniProt P49430).
T1 sequence (whole entry): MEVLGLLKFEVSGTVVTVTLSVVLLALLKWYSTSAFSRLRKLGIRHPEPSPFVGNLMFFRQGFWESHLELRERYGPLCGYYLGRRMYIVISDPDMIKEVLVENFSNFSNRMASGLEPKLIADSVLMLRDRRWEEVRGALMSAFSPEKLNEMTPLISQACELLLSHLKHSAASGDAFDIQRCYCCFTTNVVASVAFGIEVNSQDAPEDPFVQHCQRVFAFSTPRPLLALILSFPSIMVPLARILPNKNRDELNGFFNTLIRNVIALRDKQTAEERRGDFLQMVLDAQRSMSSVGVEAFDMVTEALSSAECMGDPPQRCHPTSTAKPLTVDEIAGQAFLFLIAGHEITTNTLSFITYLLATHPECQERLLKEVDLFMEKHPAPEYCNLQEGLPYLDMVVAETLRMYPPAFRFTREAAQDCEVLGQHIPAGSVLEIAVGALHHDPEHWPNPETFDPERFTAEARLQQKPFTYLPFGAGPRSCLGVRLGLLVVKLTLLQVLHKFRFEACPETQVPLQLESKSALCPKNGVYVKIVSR
The experiment in a line: Tested ex vivo against TXA2 production in rat serum at 1 hr after peroral dose of 30 mg/kg and anesthetized with ether. It is filed as functional, organism-based. Further details: dose 30 mg/kg. A digest of the protocol: (§4)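 Male SD rats (240–260 g), fasted 20 h, dosed orally with compound in 0.5% carboxymethylcellulose or vehicle alone. At 1 h, ether anesthesia and 2 mL cardiac blood taken and clotted at 37 °C for 90 min.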

In assay [7] the test system is Cavia porcellus. The assay can be described thus: Tested in vivo for histamine-induced bronchoconstriction in guinea pig at intraduodenal dose of 60 mg/kg. The format is functional. A digest of the protocol: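 Male Dunkin-Hartley guinea pigs under ip pentobarbital (35 mg/kg), jugular vein and trachea cannulated, ventilated at 10 mL/kg, 60 strokes/min; insufflation pressure recorded by transducer. Histamine (1–5 μg/kg iv) repeated every 10 min until the control response was reproducible. Drug given intraduodenally through a catheter 30 min before histamine challenge.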

Assay [8] is filed under the species Cavia porcellus. The assay can be described thus: In vitro inhibitory effect on the spasmogen-contracted guinea pig tracheal strips in presence of histamine. It is filed as functional. To be noted: Trachea. The essentials: as §1
Assay [9] has as its system Cavia porcellus. The assay can be described thus: Tested in vivo for spasmogen inhalation induced collapse in conscious guinea pig in presence of histamine (0.03%). It is filed as functional. A digest of the protocol: as §2
The subject of assay [10] is Thromboxane-A synthase (Oryctolagus cuniculus). The experiment in a line: Tested in vitro against rabbit thromboxane A2 synthetase (TXA2) at 1 uM.
The species entered for assay [11] is Cavia porcellus. The assay can be described thus: In vitro bronchodilatory activity in guinea pig isolated tracheal strips. The format is functional. To be noted: Trachea.
In assay [12] the target is T2, Thromboxane-A synthase (Homo sapiens, UniProt P24557).
T2 sequence (P24557 whole entry): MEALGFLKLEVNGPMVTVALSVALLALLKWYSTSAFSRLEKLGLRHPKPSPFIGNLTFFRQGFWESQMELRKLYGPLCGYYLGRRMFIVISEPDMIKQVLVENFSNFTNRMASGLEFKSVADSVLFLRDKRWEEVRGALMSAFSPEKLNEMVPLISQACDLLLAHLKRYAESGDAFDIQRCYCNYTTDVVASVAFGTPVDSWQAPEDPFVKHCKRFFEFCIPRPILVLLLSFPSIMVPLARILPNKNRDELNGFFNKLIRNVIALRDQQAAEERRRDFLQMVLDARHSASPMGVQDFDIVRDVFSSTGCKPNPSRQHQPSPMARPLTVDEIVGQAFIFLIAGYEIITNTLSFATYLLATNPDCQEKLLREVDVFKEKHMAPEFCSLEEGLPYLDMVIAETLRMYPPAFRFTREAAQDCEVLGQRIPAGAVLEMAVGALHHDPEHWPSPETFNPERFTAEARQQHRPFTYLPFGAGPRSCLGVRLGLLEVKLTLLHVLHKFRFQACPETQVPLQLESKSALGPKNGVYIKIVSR
The experiment in a line: Tested in vitro against TXA2 synthetase inhibitory activity in human microsome. The essentials:
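Commercial human platelet microsomes. Preincubated with compound for 3 min at 25 °C in Tris-HCl 15 mM, NaCl 140 mM, glucose 10 mM, pH 7.6. Arachidonic acid 1–3 μM added, then 3 min at 25 °C. Stopped by chilling and acidifying to pH 3 with HCl, centrifuged, supernatant TXB2 measured by RIA.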

Assay [13] has as its target T3, Thromboxane-A synthase (Rattus norvegicus, UniProt P49430).
T3 sequence (P49430 whole entry): T1 sequence (whole entry)
The assay can be described thus: Tested in vitro against TXA2 synthetase inhibitory activity in rat platelet. A digest of the protocol:
(§5)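 Citrated human or rat blood centrifuged to platelet-rich plasma and platelets resuspended in Krebs-Henseleit at 1×10^8 cells/mL. Used for TXB2 production.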

The target of assay [14] is T2, Thromboxane-A synthase. The assay can be described thus: Tested in vitro against TXA2 synthetase inhibitory activity in human platelet. A digest of the protocol:
as §5

Assay [15] relates to Cavia porcellus. The assay can be described thus: In vivo inhibitory effect on airway constriction induced by histamine 2-5 ug/kg iv at 1 min after 10 mg/kg iv dose of compound. It is filed as functional. A digest of the protocol:
as §3

For assay [16], the system named is Cavia porcellus. The assay can be described thus: Tested in vivo for histamine-induced bronchoconstriction in guinea pig at intraduodenal dose of 10 mg/kg for 30 min. It is filed as functional. To be noted: 0.5 h. A digest of the protocol:
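Anesthetized, ventilated guinea pigs (pentobarbital 35 mg/kg ip) with insufflation pressure recorded. Histamine 2–5 μg/kg iv given repeatedly until a reproducible response. Compound 10 mg/kg injected into the duodenum through a catheter 30 min before histamine challenge. Expressed as % inhibition of the control response.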

The target of assay [17] is T3, Thromboxane-A synthase. The experiment in a line: Tested in vitro against TXA2 synthetase inhibitory activity in rat whole blood. The format is tissue-based. A digest of the protocol:
(§6)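 Non-anticoagulated human or rat blood split into 0.5-mL aliquots, each with one drug concentration or vehicle. Vortexed, then clotted 60 min at 37 °C. Serum deproteinized with EtOH and TXB2 measured by RIA. % inhibition against control.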

The subject of assay [18] is Rattus norvegicus. The experiment in a line: Tested ex vivo against serum TXB2 production at 1 hr after oral dose of 30 mg/kg of drug to rat. It is filed as functional. A digest of the protocol:
as §4

The test system of assay [19] is Rattus norvegicus. The assay can be described thus: Tested ex vivo against serum TXB2 production at 1 hr after oral dose of 3 mg/kg of drug to rat. It is filed as functional. The essentials:
as §4

For assay [20], the target named is T2, Thromboxane-A synthase. The experiment in a line: Tested in vitro against TXA2 synthetase inhibitory activity in human whole blood. The format is tissue-based. The essentials: as §6

As to `Cn1c(=O)c2[nH]cnc2n(C)c1=O.Cn1c(=O)c2[nH]cnc2n(C)c1=O.NCCN` [AMINOPHYLLINE], the results for the concentration for half-maximal inhibition (IC50) in [1], in assay [2] and in assay [8] were 300 µM, 44 µM and 320 µM, respectively. For the same compound, the RD100 in assay [3] was 66 mg/kg; in [9] it was over 60 mg/kg. Further, the inhibition in vivo (as a rule, the share of the control response that was lost under treatment) at 10 mg/kg turned out to be 42% in assay [4] and 86% in [5]. Besides, in assay [6], the inhibition (as a rule, the share of the control response that was lost under treatment) is 0%. In [7], this compound displayed an inhibition in vivo at 60 mg/kg of 87%.

Consider `CCn1nc(-c2cccnc2)c2ccccc2c1=O`, for which the inhibition came out at 87% in assay [10] and 92% in assay [6]. The half-maximal inhibitory concentration (IC50) (commonly the concentration that gives 50% inhibition) in assay [11] was 1.32 µM; in [12], 1.6 µM; in [13] it was 1.3 µM; in [14], 27.9 µM; in assay [1], 57 µM; in assay [2], 1.6 µM. In addition, the IC50 turned out to be 1.7 µM in [17], 2.3 µM in assay [20] and 46 µM in [8]. Also, the inhibition in vivo at 10 mg/kg in assay [15] stood at 100%; in assay [4], 71%; in assay [16] it was 72%. Besides, the RD100 was found to be 3.8 mg/kg in [3] and 6.5 mg/kg in assay [9]. Further, in assay [18], at 30 mg/kg the inhibition in vivo was 92%. In [19], this compound showed an inhibition in vivo at 3 mg/kg of 66%.

`Cn1nc(-c2cncs2)c2ccccc2c1=O`: the half-inhibitory concentration (IC50) in assay [11] was 1.58 µM; in assay [12], 3.9 µM; in assay [13], 0.3 µM; in assay [14], 0.5 µM; in assay [1], 46 µM; in assay [2] it was 1.8 µM. In addition, the 50% inhibitory concentration (IC50) amounted to 3.3 µM in assay [17], 8.7 µM in [20] and 28 µM in [8]. Further, the RD100 in assay [3] amounted to 6.6 mg/kg; in assay [9], 11.2 mg/kg. Further, the inhibition in vivo at 10 mg/kg in assay [4] was 61%; in assay [16] it was 68%. Besides, in assay [6], the inhibition stood at 83%. This compound returned an inhibition in vivo at 30 mg/kg in assay [18] of 83%. The compound also returned an inhibition in vivo at 3 mg/kg in assay [19] of 50%.
